Results pooled from the literature.
Protocols differ between the studies behind these lines.
Target: Serine/threonine-protein kinase DCLK2 (DCLK2, Homo sapiens, UniProt Q8N568)
One construct used (Q8N568 1-766): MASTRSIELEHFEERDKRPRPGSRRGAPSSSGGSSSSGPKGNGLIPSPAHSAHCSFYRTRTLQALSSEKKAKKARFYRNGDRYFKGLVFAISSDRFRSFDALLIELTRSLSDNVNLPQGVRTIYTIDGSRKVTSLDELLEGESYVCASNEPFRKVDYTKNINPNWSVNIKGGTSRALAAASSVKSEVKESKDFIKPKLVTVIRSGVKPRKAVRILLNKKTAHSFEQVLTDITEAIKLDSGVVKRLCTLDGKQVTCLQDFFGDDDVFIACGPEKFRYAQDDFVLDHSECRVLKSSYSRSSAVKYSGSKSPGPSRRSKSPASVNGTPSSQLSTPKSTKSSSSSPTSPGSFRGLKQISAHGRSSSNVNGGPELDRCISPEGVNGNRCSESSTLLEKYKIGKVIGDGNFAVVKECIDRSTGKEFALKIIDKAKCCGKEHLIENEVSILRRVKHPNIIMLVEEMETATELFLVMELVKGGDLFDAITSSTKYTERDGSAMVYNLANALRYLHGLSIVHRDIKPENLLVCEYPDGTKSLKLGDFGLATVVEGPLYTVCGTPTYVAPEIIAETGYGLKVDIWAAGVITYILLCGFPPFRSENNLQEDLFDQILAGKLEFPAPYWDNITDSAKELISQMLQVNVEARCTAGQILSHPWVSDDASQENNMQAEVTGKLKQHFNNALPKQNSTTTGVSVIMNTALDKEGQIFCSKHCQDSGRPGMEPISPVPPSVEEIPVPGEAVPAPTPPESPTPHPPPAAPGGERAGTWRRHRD

CN(c1nccc(-c2cnn3ncccc23)n1)C1CC1
remaining binding (binding; 1 µM): 100%

C[C@@H](c1ccc(-n2cnc3c(N)ncnc32)cc1)N1CCc2nn(C)c(Cc3ccccc3)c2C1=O
remaining binding (binding, competition with immobilised ligand; 0.1 µM): 100%

COc1cnc(Nc2cccc(S(N)(=O)=O)c2)nc1N1CCN(c2ccccc2)CC1
remaining binding (binding, competition with immobilised ligand; 1 µM): 92%

CN(C)c1ncc(F)c(-c2cnn3ncccc23)n1
remaining binding (binding; 1 µM): 96%

O=C1NC(c2ccccn2)Sc2ccccc21 (stereo not shown)
remaining binding (cell-free assay, competition with immobilised ligand; 1 µM): 92%

CN(CCCC(F)(F)F)c1nccc(-c2cnn3ncccc23)n1
remaining binding (binding; 1 µM): 88%

CNCc1ccccc1-c1csc([C@H](C)Nc2nc(C)nc3cc(OC)c(OC)cc23)c1
remaining binding (cell-free assay, competition with immobilised ligand; 1 µM): 100%

COc1cc(C(=O)N2CCC(N3CCN(C)CC3)CC2)ccc1Nc1ncc2c(n1)N(C)c1ccccc1C(=O)N2C
remaining binding (binding, competition with immobilised ligand; 10 µM): 0.45%

F[C@@H]1CCN(c2nccc(-c3cnn4ncccc34)n2)C1
remaining binding (binding; 1 µM): 88%

CCN1CCN(Cc2ccc(C(=O)Nc3ccc(C)c(Oc4ccc5c(c4)CC(=O)N5)c3)cc2C(F)(F)F)CC1
remaining binding (binding, competition with immobilised ligand; 1 µM): 92%

NS(=O)(=O)c1cc(NC(=O)C2(c3ccccc3Cl)CC2)ccc1Oc1cccc(Cl)c1
remaining binding (cell-free assay, competition with immobilised ligand; 1 µM): 74%

COc1cnc(Nc2cccc(S(N)(=O)=O)c2)nc1N1CCN(c2ccccc2)C(=O)C1
remaining binding (binding, competition with immobilised ligand; 1 µM): 100%

O=C(NCCCN1CCOCC1)c1ccc(Nc2nccc(-c3cc4ccccc4s3)n2)cc1
remaining binding (binding, competition with immobilised ligand; 1 µM): 98%

O=C(NCC1CCOCC1)c1n[nH]cc1NC(=O)c1c(F)cccc1F
remaining binding (binding, competition with immobilised ligand; 1 µM): 100%

COc1ncc2cc3ccccc3nc2c1C#N
remaining binding (cell-free assay, competition with immobilised ligand; 5 µM): 94%

CO[C@@H](C)c1c(Nc2ccc([C@@H](N(C)C(=O)C3CCS(=O)(=O)CC3)C(F)(F)F)cc2)cnc2cc(Cl)nn12
remaining binding (cell-free assay, competition with immobilised ligand; 1 µM): 95%

O=C(NCCCN1CCOCC1)c1ccc(Nc2ncc(Cl)c(-c3ccc(Cl)s3)n2)cc1
remaining binding (binding, competition with immobilised ligand; 1 µM): 78%

CCOCCn1cc(C(=O)Nc2ccc(-n3nc(-c4cccnc4)cc3C(F)(F)F)cn2)ccc1=O
remaining binding (cell-free assay, competition with immobilised ligand; 1 µM): 89%

O=C(c1ccc(Nc2ncc(Cl)c(-c3cc4ccccc4s3)n2)cc1)N1CCC(N2CCCC2)CC1
remaining binding (binding, competition with immobilised ligand; 1 µM): 90%
